Test results taken from ChEMBL document CHEMBL1147812 (J Med Chem, 2006).

Biological target: Neuronal acetylcholine receptor; alpha4/beta2 (Rattus norvegicus, UniProt P09483+P12390)
Experiment: Inhibition of [3H]cytisine binding to alpha4beta2 nACHR in Wistar rat cerebral cortical membrane
How it was run: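 Male Wistar rat (150-250 g) cerebral cortex homogenized at 0-4 °C in 50 mM Tris HCl pH 7.4 with 120 mM NaCl, 5 mM KCl, 1 mM MgCl₂, 2.5 mM CaCl₂, then washed twice by centrifugation at 27 000g. Membranes incubated with test drug and 1 nM ³H-cytisine (final) for 90 min at 2 °C. Nonspecific binding defined with 100 µM (-)-nicotine. Bound label collected on GF/C filters and counted by liquid scintillation.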

Chain of Neuronal acetylcholine receptor; alpha4/beta2 (P09483 whole entry): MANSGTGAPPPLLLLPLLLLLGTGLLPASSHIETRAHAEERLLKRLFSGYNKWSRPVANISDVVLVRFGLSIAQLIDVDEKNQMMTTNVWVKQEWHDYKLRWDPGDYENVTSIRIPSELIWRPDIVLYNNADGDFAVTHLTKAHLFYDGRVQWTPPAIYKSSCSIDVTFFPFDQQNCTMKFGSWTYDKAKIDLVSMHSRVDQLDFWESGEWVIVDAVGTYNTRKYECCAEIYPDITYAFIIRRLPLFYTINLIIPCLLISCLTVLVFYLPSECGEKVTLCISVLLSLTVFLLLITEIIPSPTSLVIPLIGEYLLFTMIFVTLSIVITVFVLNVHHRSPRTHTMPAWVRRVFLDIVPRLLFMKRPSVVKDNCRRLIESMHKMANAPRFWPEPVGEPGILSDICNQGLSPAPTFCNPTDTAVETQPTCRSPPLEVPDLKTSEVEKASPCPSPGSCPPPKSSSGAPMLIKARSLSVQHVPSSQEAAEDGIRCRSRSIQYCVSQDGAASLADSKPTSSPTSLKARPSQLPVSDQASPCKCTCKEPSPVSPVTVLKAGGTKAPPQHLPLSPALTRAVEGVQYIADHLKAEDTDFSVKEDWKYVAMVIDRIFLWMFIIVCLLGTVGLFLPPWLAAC
Chain of Neuronal acetylcholine receptor; alpha4/beta2 (P12390 whole entry): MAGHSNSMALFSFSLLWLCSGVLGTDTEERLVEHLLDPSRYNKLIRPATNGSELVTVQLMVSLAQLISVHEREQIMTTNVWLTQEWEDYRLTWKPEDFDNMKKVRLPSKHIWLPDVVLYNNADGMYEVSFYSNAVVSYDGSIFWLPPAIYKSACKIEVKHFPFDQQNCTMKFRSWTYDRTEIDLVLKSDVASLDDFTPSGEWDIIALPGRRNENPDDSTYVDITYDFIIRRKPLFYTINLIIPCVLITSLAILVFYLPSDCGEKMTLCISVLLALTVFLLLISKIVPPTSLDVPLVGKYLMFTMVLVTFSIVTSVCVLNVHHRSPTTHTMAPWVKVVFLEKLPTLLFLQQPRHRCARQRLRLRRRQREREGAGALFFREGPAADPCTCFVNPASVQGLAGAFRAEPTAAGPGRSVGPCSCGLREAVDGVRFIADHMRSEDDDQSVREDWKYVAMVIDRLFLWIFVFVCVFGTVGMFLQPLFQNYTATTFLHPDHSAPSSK

| SMILES | IC50 [nM] |
| --- | --- |
| c1ncc(N2CCCNCC2)cc1C1CC1 | 5.8 |
| C=COc1cncc(N2CCNCC2)c1 | 190 |
| Oc1cc(N2CCCNCC2)cnc1I | 22 |
| C/C=C\Oc1cncc(N2CCCNCC2)c1 | 1.3 |
| C=COc1cc(N2CCCNCCC2)cnc1Br | 0.38 |
| Brc1ccc(N2CCNCC2)cn1 | 180 |
| Clc1cncc(N2CCCNCCC2)c1 | 2 |
| Cc1ncc(N2CCNCC2)cc1Cl | 520 |
| Clc1ncc(N2CCCNCC2)cc1Br | 1.4 |
| c1cncc(N2CCCNCCC2)c1 | 0.9 |
| Brc1ccc(N2CCCNCCC2)cn1 | 0.45 |
| Clc1ncc(N2CCNCC2)cc1Br | 230 |
| Clc1cc(N2CCCNCC2)cnc1Br | 1.4 |
| C#Cc1cncc(N2CCNCC2)c1 | 110 |
| C=COc1cc(N2CCCNCC2)cnc1Br | 0.64 |
| COc1cncc(N2CCNCC2)c1 | 500 |
| Brc1cncc(N2CCCNCCC2)c1 | 2.8 |
| C/C=C\Oc1cncc(N2CCC3CCC(C2)N3)c1 (racemic) | 1.9 |
| CCOc1cncc(N2CCC3CCC(C2)N3)c1 (racemic) | 6.5 |
| Clc1cncc(OC2CCCNC2)c1 (racemic) | 240 |
| COc1cncc(N2C3CCNCC2CC3)c1 (racemic) | 10 |
| C/C=C\Oc1cncc(N2C3CCNCC2CC3)c1 (racemic) | 3.1 |
